Data set [1] deals with L1210. The data set can be described thus: In vitro growth inhibition of L1210 cells 48 hours after administration of compound. In kind it is functional, cell-based. As to conditions: Mus musculus, L1210, 48 h. A digest of the protocol:
(§1)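 Exponentially growing L1210 cells at (3–6) × 10⁴/mL in Fischer's medium with 10% horse serum, glutamine and antibiotic-antimycotic. Drug exposure lasted the stated time (2, 8, 24 or 48 h). Cells were then spun down and resuspended in drug-free medium. Coulter counts were taken 48 h after the start of treatment and expressed as percent of control. IC50 is given in μM.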

For data set [2], the system named is B16. The data set can be described thus: In vitro cytotoxicity (LC99) was measured against B16 Melanoma cells. Format: cell-based. As to conditions: mouse. In outline: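 B16 melanoma cells in exponential growth, (2–3) × 10⁶ in 10 mL serum-free MEM, exposed to drug for 2 h, then washed and resuspended in MEM + 10% FBS. Plated at 50–50 000 cells/plate, grown 8 d at 37 °C. Colonies stained with crystal violet and counted. LC99 (2-log drop in colony formation) taken from log-linear part of log surviving fraction vs concentration.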

Data set [3] deals with L1210. The data set can be described thus: In vitro growth inhibition of L1210 cells 8 hours after administration of compound. Format: functional, cell-based. As to conditions: Mus musculus, L1210, 8 h. In outline:
as §1

For data set [4], the system named is L1210. As to the kind of experiment: In vitro growth inhibition of L1210 cells 2 hours after administration of compound. In kind it is functional, cell-based. As to conditions: Mus musculus, L1210, 2 h. In outline: as §1
Data set [5] concerns L1210. The data set can be described thus: In vitro growth inhibition of L1210 cells 24 hours after administration of compound. In kind it is functional, cell-based. As to conditions: Mus musculus, L1210, 24 h. A digest of the protocol: as §1

Experimental findings from ChEMBL document CHEMBL1128741, “Synthesis and biological evaluation of 5-fluoro-2'-deoxyuridine phosphoramidate analogs” (J Med Chem, 1995) are described below.

On to `CC1CC(C)(C)NC(CCOP(=O)(OC[C@H]2O[C@@H](n3cc(F)c(=O)[nH]c3=O)C[C@@H]2O)N(C)CCBr)O1` (stereo partly specified), for which the IC50 (usually the point on the concentration scale where inhibition reaches its midpoint) in data set [1] came out at 2.5 nM; in data set [3] it was 50 nM; in data set [4] it was 120 nM; in data set [5], 18 nM. The LC99 in data set [2] was 101 µM.
Consider `CC1CC(C)(C)NC(CCOP(=O)(OC[C@H]2O[C@@H](n3cc(F)c(=O)[nH]c3=O)C[C@@H]2O)N2CCCCC2)O1` (stereo partly specified), for which the IC50 in data set [1] stood at 8 nM; in data set [3], 260 nM; in data set [4], 750 nM; in data set [5], 24 nM. In data set [2], this molecule gave an LC99 of 650 µM.
Consider `CC1CC(C)(C)NC(CCOP(=O)(OC[C@H]2O[C@@H](n3cc(F)c(=O)[nH]c3=O)C[C@@H]2O)N(C)CCI)O1` (stereo partly specified), for which the IC50 in data set [1] stood at 2 nM; in data set [3], 75 nM; in data set [4] it was 190 nM; in data set [5], 6 nM. The LC99 in data set [2] turned out to be 95 µM.
As for `O=c1[nH]cc(F)c(=O)[nH]1` [FLUOROURACIL], the IC50 in data set [1] worked out at 120 nM; in data set [3], 630 nM; in data set [4], 2200 nM; in data set [5], 220 nM. Moreover, the LC99 in data set [2] is more than 2000 µM.
As to `Cc1cn([C@H]2C[C@H](O)[C@@H](COP(=O)(OCCC3NC(C)(C)CC(C)O3)N(C)CCBr)O2)c(=O)[nH]c1=O` (stereo partly specified), the IC50 in data set [1] was found to be 590 nM; in data set [3], 10500 nM; in data set [4], 13000 nM; in data set [5], 7000 nM. The LC99 in data set [2] worked out at 165 µM.
As for `Cc1ccc(S(=O)(=O)OCCN(C)P(=O)(OCCC2NC(C)(C)CC(C)O2)OC[C@H]2O[C@@H](n3cc(F)c(=O)[nH]c3=O)C[C@@H]2O)cc1` (stereo partly specified), the IC50 turned out to be 2.5 nM in data set [1], 60 nM in data set [3], 160 nM in data set [4] and 19 nM in data set [5]. The same molecule showed an LC99 in data set [2] of 141 µM.
`CC1CC(C)(C)NC(CCOP(=O)(OC[C@H]2O[C@@H](n3cc(F)c(=O)[nH]c3=O)C[C@@H]2O)N2CCOCC2)O1` (stereo partly specified): the IC50 in data set [1] is 150 nM; in data set [3] it was 5000 nM; in data set [4] it was 15000 nM; in data set [5], 900 nM.
Regarding `CC1CC(C)(C)NC(CCOP(=O)(OC[C@H]2O[C@@H](n3ccc(=O)[nH]c3=O)C[C@@H]2O)N(C)CCBr)O1` (stereo partly specified), the IC50 in data set [1] is 430 nM; in data set [3] it was 8200 nM; in data set [4] it was 20000 nM; in data set [5], 1300 nM. Further, the LC99 in data set [2] amounted to 319 µM.
`CC1CC(C)(C)NC(CCOP(=O)(OC[C@H]2O[C@@H](n3ccc(=O)[nH]c3=O)C[C@@H]2O)N(CCBr)CCBr)O1` (stereo partly specified): the LC99 in data set [2] amounted to 155 µM.
Still for that read-out and setting: under `CC1CC(C)(C)NC(CCOP(=O)(OC[C@H]2O[C@@H](n3cc(F)c(=O)[nH]c3=O)C[C@@H]2O)N(CCBr)CCBr)O1` (stereo partly specified) stands 100 µM.
On to `CC1CC(C)(C)NC(CCOP(=O)(OC[C@H]2O[C@@H](n3ccc(=O)[nH]c3=O)C[C@@H]2O)N(C)CCCl)O1` (stereo partly specified), for which the IC50 in data set [1] came to 550 nM; in data set [3], 16500 nM; in data set [4], 40000 nM; in data set [5], 6000 nM.
Consider `CC1CC(C)(C)NC(CCOP(=O)(OC[C@H]2O[C@@H](n3cc(F)c(=O)[nH]c3=O)C[C@@H]2O)N(C)CCCl)O1` (stereo partly specified), for which the IC50 was 3.5 nM in data set [1], 160 nM in data set [3], 300 nM in data set [4] and 25 nM in data set [5]. The LC99 in data set [2] was 375 µM.
`Cc1cn([C@H]2C[C@H](O)[C@@H](COP(=O)(OCCC3NC(C)(C)CC(C)O3)N(CCBr)CCBr)O2)c(=O)[nH]c1=O` (stereo partly specified): the LC99 in data set [2] was 120 µM.
